# In ChEMBL document CHEMBL3751676, “Combating P-glycoprotein-mediated multidrug resistance with 10-O-phenyl dihydroartemisinin ethers in MCF-7 cells” (Eur J Med Chem, 2016):
# Active and inactive are the calls of the source. No cut-off for these calls is given here.
# Tests used:
# MCF7 [1] = assay: Cell cycle arrest in human MCF7 cells assessed as accumulation at G1 phase at 0.25 uM after 48 hrs by propidium iodide staining based flow cytometry (reference value: 62.8%); format: functional
# Outline: (§1)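 Cells treated for 24 h or 48 h, then trypsinized, fixed in ice-cold 70% ethanol and stained with propidium iodide for flow cytometry. Percentages of cells in G1 and sub-G1 are compared with untreated cells.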
# MCF7 [2] = assay: Cell cycle arrest in human MCF7 cells assessed as accumulation at G1 phase at 0.5 uM after 48 hrs by propidium iodide staining based flow cytometry (reference value: 62.8 %); format: functional; outline: as §1
# [3] = Cell cycle arrest in human MCF7/ADR cells assessed as accumulation at G1 phase at 0.05 uM after 24 hrs by propidium iodide staining based flow cytometry (reference value: 54.6 %); format: functional; conditions: NCI/ADR-RES; outline: as §1
# [4] = Cell cycle arrest in human MCF7/ADR cells assessed as accumulation at G1 phase at 0.25 uM after 24 hrs by propidium iodide staining based flow cytometry (reference value: 54.6 %); format: functional; conditions: NCI/ADR-RES; outline: as §1
# [5] = Cell cycle arrest in human MCF7/ADR cells assessed as accumulation at G1 phase at 0.05 uM after 48 hrs by propidium iodide staining based flow cytometry (reference value: 56.9 %); format: functional; conditions: NCI/ADR-RES; outline: as §1
# [6] = Cell cycle arrest in human MCF7/ADR cells assessed as accumulation at G1 phase at 0.25 uM after 48 hrs by propidium iodide staining based flow cytometry (reference value: 56.9 %); format: functional; conditions: NCI/ADR-RES; outline: as §1
# [7] = Cell cycle arrest in human MCF7/ADR cells assessed as accumulation at sub-G1 phase at 0.05 uM after 48 hrs by propidium iodide staining based flow cytometry (reference value: […]); format: functional; conditions: NCI/ADR-RES
# [8] = Cell cycle arrest in human MCF7/ADR cells assessed as accumulation at sub-G1 phase at 0.25 uM after 48 hrs by propidium iodide staining based flow cytometry (reference value: […]); format: functional; conditions: NCI/ADR-RES
# MCF7 [9] = assay: Downregulation of cyclin D1 expression in human MCF7 cells at 0.5 uM after 24 and 48 hrs by western blot analysis; format: functional, cell-based
# Outline: (§2)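 Lysates from treated cells were immunoblotted. Membranes were blocked in 5% nonfat milk, incubated overnight at 4 C with antibodies to PARP, p27, cyclin D1 or cyclin B1, and detected by enhanced chemiluminescence.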
# MCF7 [10] = assay: Effect on cleaved PARP level in human MCF7 cells at 0.5 uM after 24 and 48 hrs by western blot analysis; format: functional, cell-based; outline: as §2
# MCF7 [11] = assay: Downregulation of cyclin B1 expression in human MCF7 cells at 0.5 uM after 24 and 48 hrs by western blot analysis; format: functional, cell-based; outline: as §2
# MCF7 [12] = assay: Upregulation of p27 expression in human MCF7 Cells at 0.5 uM after 24 and 48 hrs by western blot analysis; format: functional, cell-based; outline: as §2
# NCI/ADR-RES [13] = assay: Effect on cleaved PARP level in human MCF7/ADR cells at 0.1 uM after 24 and 48 hrs by western blot analysis; format: functional, cell-based; outline: as §2
# [14] = Downregulation of cyclin D1 expression in human MCF7/ADR cells at 0.1 uM after 48 hrs by western blot analysis; format: functional, cell-based; conditions: NCI/ADR-RES; outline: as §2
# [15] = Downregulation of cyclin B1 expression in human MCF7/ADR cells at 0.1 uM after 48 hrs by western blot analysis; format: functional, cell-based; conditions: NCI/ADR-RES; outline: as §2
# NCI/ADR-RES [16] = assay: Effect on p27 expression in human MCF7/ADR cells at 0.1 uM after 48 hrs by western blot analysis; format: functional, cell-based; outline: as §2
# MCF7 [17] = assay: Cell cycle arrest in human MCF7 cells assessed as accumulation at G1 phase after 24 and 48 hrs by propidium iodide staining based flow cytometry; format: functional; outline: as §1
# MCF7 [18] = assay: Antiproliferative activity against human MCF7 cells after 96 hrs by MTT assay; format: functional; conditions: MCF7, 96 h
# Outline: (§3)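 MTT: cells seeded at 1.5-4.0 × 10^4 cells/mL and incubated overnight at 37 C, then exposed to 5-9 concentrations (DMSO stocks diluted in growth medium; final DMSO ≤0.5%) for 96 h. MTT added at 0.5 mg/mL for a further 4 h at 37 C and the formazan dissolved. Inhibition calculated relative to control; GI50 estimated by curve fitting; 3-5 repeats, mean ± SD.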
# [19] = Antiproliferative activity against human MCF7/ADR cells after 96 hrs by MTT assay; format: functional; conditions: NCI/ADR-RES; outline: as §3
# NCI/ADR-RES [20] = assay: Selectivity index, ratio of GI50 for human MCF7 cells to GI50 for human MCF7/ADR cells; format: functional
# MDR1 (ABCB1) [21] = target: T1, MDR1 (ABCB1) (Homo sapiens, UniProt P08183); assay: Activity at MDR1 (unknown origin) expressed in MDCK cells assessed as permeability across apical to basolateral after 90 mins by LC-MS/MS analysis; format: ADME, cell-based
# MDR1 (ABCB1) [22] = target: T1, MDR1 (ABCB1); assay: Activity at MDR1 (unknown origin) expressed in MDCK cells assessed as permeability across basolateral to apical after 90 mins by LC-MS/MS analysis; format: ADME, cell-based
# [23] = Permeability across apical to basolateral side in MDCK cells after 90 mins by LC-MS/MS analysis; format: ADME, cell-based, Canis lupus familiaris; conditions: dog
# Outline: (§4)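 Wild-type MDCK cells on Transwell filters. Transport was run in HBSS pH 7.4 at 37 °C in A-B and B-A directions, and plates were separated after 90 min incubation. Efflux ratio is Papp(B-A)/Papp(A-B). Papp is reported as "<" when receiver concentrations were below the quantitation limit.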
# [24] = Permeability across basolateral to apical side in MDCK cells after 90 mins by LC-MS/MS analysis; format: ADME, cell-based, Canis lupus familiaris; conditions: dog; outline: as §4
# MCF7 [25] = assay: Cell cycle arrest in human MCF7 cells assessed as accumulation at G1 phase at 0.25 uM after 24 hrs by propidium iodide staining based flow cytometry (reference value: 62.5 %); format: functional; outline: as §1
# MCF7 [26] = assay: Cell cycle arrest in human MCF7 cells assessed as accumulation at G1 phase at 0.5 uM after 24 hrs by propidium iodide staining based flow cytometry (reference value: 62.5 %); format: functional; outline: as §1
# T1 sequence (P08183 whole entry): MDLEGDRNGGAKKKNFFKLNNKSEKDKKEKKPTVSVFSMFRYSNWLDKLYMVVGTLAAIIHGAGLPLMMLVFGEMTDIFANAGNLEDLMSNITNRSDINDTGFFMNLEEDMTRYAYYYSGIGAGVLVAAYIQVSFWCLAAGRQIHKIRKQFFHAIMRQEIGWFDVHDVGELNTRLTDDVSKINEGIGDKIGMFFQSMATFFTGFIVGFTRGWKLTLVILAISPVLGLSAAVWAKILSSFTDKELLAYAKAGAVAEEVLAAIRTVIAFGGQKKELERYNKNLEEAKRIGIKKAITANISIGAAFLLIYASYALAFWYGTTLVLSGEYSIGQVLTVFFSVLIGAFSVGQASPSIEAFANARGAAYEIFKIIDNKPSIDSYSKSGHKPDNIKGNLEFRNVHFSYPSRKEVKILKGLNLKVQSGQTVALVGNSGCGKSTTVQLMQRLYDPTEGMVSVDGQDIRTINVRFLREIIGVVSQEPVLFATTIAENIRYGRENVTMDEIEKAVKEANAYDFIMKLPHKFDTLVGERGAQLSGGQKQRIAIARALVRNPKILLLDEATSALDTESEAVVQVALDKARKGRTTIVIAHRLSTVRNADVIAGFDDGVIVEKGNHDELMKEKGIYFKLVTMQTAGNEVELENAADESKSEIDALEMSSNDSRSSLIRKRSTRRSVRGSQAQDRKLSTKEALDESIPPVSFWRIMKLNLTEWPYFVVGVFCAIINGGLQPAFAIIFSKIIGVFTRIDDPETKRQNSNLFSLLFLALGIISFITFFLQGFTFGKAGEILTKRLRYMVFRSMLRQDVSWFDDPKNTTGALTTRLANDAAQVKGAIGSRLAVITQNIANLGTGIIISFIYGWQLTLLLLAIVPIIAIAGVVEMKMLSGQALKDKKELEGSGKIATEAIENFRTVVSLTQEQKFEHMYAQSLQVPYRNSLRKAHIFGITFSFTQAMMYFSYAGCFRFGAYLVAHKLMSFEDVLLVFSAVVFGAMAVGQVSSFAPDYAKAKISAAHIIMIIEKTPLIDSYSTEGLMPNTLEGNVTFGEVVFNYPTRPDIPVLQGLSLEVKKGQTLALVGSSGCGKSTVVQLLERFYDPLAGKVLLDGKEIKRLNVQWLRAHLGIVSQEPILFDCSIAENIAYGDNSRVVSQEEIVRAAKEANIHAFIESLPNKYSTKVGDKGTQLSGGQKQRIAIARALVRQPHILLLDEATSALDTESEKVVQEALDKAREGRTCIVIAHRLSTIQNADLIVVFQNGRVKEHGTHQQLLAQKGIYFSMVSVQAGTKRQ
smiles,measurement,setting,value
C[C@H]1[C@@H](Oc2ccc(/C=C/C(=O)N3CCN(c4cccc(C(F)(F)F)c4)CC3)cc2)O[C@@H]2O[C@@]3(C)CC[C@H]4[C@H](C)CC[C@@H]1[C@@]24OO3,Activity,MCF7 [1],82.3%
same,Activity,MCF7 [2],83.4%
same,Activity,[3],71.5%
same,Activity,[4],70.2%
same,Activity,[5],65.2%
same,Activity,[6],62.6%
same,Activity,[7],2.4%
same,Activity,[8],8.7%
same,inhibition,MCF7 [9],Active
same,Activity,MCF7 [10],inactive
same,inhibition,MCF7 [11],Active
same,Activity,MCF7 [12],Active
same,Activity,NCI/ADR-RES [13],inactive
same,inhibition,[14],Active
same,inhibition,[15],Active
same,Activity,NCI/ADR-RES [16],inactive
same,Activity,MCF7 [17],Dose-dependent effect
same,GI50,MCF7 [18],320 nM
same,GI50,[19],21 nM
same,RatioGI50,NCI/ADR-RES [20],15.24
same,Papp A→B at 1.5 h,MDR1 (ABCB1) [21],< 1.83 ×10⁻⁶ cm/s
same,Papp B→A at 1.5 h,MDR1 (ABCB1) [22],< 1 ×10⁻⁶ cm/s
same,Papp A→B at 1.5 h,[23],< 1.82 ×10⁻⁶ cm/s
same,Papp B→A at 1.5 h,[24],< 0.93 ×10⁻⁶ cm/s
same,Activity,MCF7 [25],70%
same,Activity,MCF7 [26],73.8%
C[C@H]1[C@@H](Oc2ccc(/C=C/C(=O)N3CCN(c4ccccn4)CC3)cc2)O[C@@H]2O[C@@]3(C)CC[C@H]4[C@H](C)CC[C@@H]1[C@@]24OO3,GI50,MCF7 [18],290 nM
same,GI50,[19],110 nM
same,RatioGI50,NCI/ADR-RES [20],2.64
C[C@H]1[C@@H](Oc2ccc(CN3CCN(c4ccccn4)CC3)cc2)O[C@@H]2O[C@@]3(C)CC[C@H]4[C@H](C)CC[C@@H]1[C@@]24OO3,GI50,MCF7 [18],170 nM
same,GI50,[19],55 nM
same,RatioGI50,NCI/ADR-RES [20],3.09
C[C@H]1[C@@H](Oc2ccc(CC(=O)N3CCN(c4cccc(C(F)(F)F)c4)CC3)cc2)O[C@@H]2O[C@@]3(C)CC[C@H]4[C@H](C)CC[C@@H]1[C@@]24OO3,GI50,MCF7 [18],260 nM
same,GI50,[19],41 nM
same,RatioGI50,NCI/ADR-RES [20],6.34
C[C@H]1[C@@H](Oc2ccc(/C=C/C(=O)N3CCN(c4ccccc4)CC3)cc2)O[C@@H]2O[C@@]3(C)CC[C@H]4[C@H](C)CC[C@@H]1[C@@]24OO3,GI50,MCF7 [18],110 nM
same,GI50,[19],51 nM
same,RatioGI50,NCI/ADR-RES [20],2.16
C[C@H]1[C@@H](Oc2ccc(CN3CCN(c4ccc(F)cc4)CC3)cc2)O[C@@H]2O[C@@]3(C)CC[C@H]4[C@H](C)CC[C@@H]1[C@@]24OO3,GI50,MCF7 [18],530 nM
same,GI50,[19],25 nM
same,RatioGI50,NCI/ADR-RES [20],21.2
same,Papp A→B at 1.5 h,MDR1 (ABCB1) [21],< 1.34 ×10⁻⁶ cm/s
same,Papp B→A at 1.5 h,MDR1 (ABCB1) [22],< 0.85 ×10⁻⁶ cm/s
same,Papp A→B at 1.5 h,[23],< 1.33 ×10⁻⁶ cm/s
same,Papp B→A at 1.5 h,[24],< 0.83 ×10⁻⁶ cm/s
C[C@H]1[C@@H](Oc2ccc(C(=O)N3CCN(c4ccccc4)CC3)cc2)O[C@@H]2O[C@@]3(C)CC[C@H]4[C@H](C)CC[C@@H]1[C@@]24OO3,GI50,MCF7 [18],100 nM
same,GI50,[19],75 nM
same,RatioGI50,NCI/ADR-RES [20],1.33
C[C@H]1[C@@H](Oc2ccc(CC(=O)N3CCN(c4ccc(F)cc4)CC3)cc2)O[C@@H]2O[C@@]3(C)CC[C@H]4[C@H](C)CC[C@@H]1[C@@]24OO3,GI50,MCF7 [18],290 nM
same,GI50,[19],44 nM
same,RatioGI50,NCI/ADR-RES [20],7.11
COc1ccccc1N1CCN(Cc2ccc(O[C@H]3O[C@@H]4O[C@@]5(C)CC[C@H]6[C@H](C)CC[C@@H]([C@H]3C)[C@@]46OO5)cc2)CC1,GI50,MCF7 [18],580 nM
same,GI50,[19],150 nM
same,RatioGI50,NCI/ADR-RES [20],3.87
C[C@H]1[C@@H](Oc2ccc(CC(=O)N3CCN(c4ccccc4)CC3)cc2)O[C@@H]2O[C@@]3(C)CC[C@H]4[C@H](C)CC[C@@H]1[C@@]24OO3,GI50,MCF7 [18],430 nM
same,GI50,[19],90 nM
same,RatioGI50,NCI/ADR-RES [20],4.78
